# Source: PubChem (Broad Institute)
# Most compounds without a hit are left out; they make up all but 3.5% or so of the library.
# rRNA inh HTS – reduced GFP signal of wild-type E. coli, primary screen, bacterial rRNA inhibitor project, GFP/RFP fluorescence, OD600, single point | GFP signal change (wild-type ribosome), % (concentration not given with the values) | E. coli WT GFP vs humanized-ribosome RFP mutants, 24 h; active compounds read low; DMSO median 0, no signal -100 | 350,000 compounds, 1.6% hits | AID 720706, 2013;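 active means significant combined selectivity score with lowered wild-type GFP, culture density cut under 30%, mutant RFP and density less affected; inactive means any of these conditions unmet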
# HIV Env fusion – inhibitors of HIV-1 Env-driven cell-cell fusion, primary screen, HeLa-JRFL effector, CEM21 target cells, luciferase. 360,000 compounds, 1.1% hits. AID 651610, 2012. inhibition, % at 12.3 µM;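 active means mean replicate inhibition score of at least 50 and every replicate individually at or above 50; inconclusive means only one of the two criteria met; inactive means mean below 50 and not all replicates reaching 50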
# PGC1a acetyl inh – inhibitors of PGC1a acetylation signal, primary screen, cell-based, U2OS, AlphaScreen, inhibitor mode. 350,000 compounds, 0.17% hits. inhibition, % at 15.6 µM. AlphaScreen anti-acetyl-lysine; with virally co-expressed GCN5 acetyltransferase;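 active means every replicate shows inhibition of at least 40%; inconclusive means mean inhibition at least 40% but some replicate below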
# DENV2 CPE – inhibitors of DENV2 cytopathic effect, primary screen, cell-based, plate reader, single concentration. 350,000 compounds, 1.7% hits. CPE inhibition, % at 9.99 µM. AID 651640, 2012. DENV2-infected cells, cytopathic effect rescue; in the data active means CPE inhibition above about 20%, passing the limit was not always enough; inconclusive means no clear call, values can overlap the other calls; tested in BHK-21 cells
# PglD DTNB – C. jejuni PglD acetyltransferase inhibitors, primary screen, biochemical, DTNB colorimetric, single point; 360,000 compounds, 0.098% hits; inhibition, % at 12.5 µM; purified PglD enzyme, DTNB colorimetric CoA detection; UDP-N-acetylbacillosamine N-acetyltransferase PglD (Campylobacter jejuni); in the data active means inhibition above about 16%, passing the limit was not always enough; inconclusive means no clear call, values can overlap the other calls
# FN deposition inh – inhibitors of fibronectin matrix deposition, primary screen, AH1F cells, Alexa488-fibronectin fluorescence, plate reader; AH1F fibroblasts, overnight; 350,000 compounds, 0.086% hits; AID 743247, 2014; inhibition, % at 12.6 µM;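 active means mean inhibition across replicates of 30% or more, regardless of how many single replicates reach that level; inconclusive means mean under 30% yet at least half of replicates reach 30%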
#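 Measured by – fluorescence 485/525 nm · System – AH1F fibroblast monolayer, labelled fibronectin deposition · Amount – 10000 cells per well · Buffer or medium – serum-reduced DMEM (2% serum) · Doses – single dose, pinned · Also added – fluorescent fibronectin at 24 nM final · Schedule – 1 h cell attachment, overnight exposure to compound and label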
# Numbers stand for hits; 0 = inactive; ? = inconclusive; - = no result given.
SMILES,rRNA inh HTS,HIV Env fusion,PGC1a acetyl inh,DENV2 CPE,PglD DTNB,FN deposition inh
NP(=O)(OCCCc1ccccc1)Oc1ccc(Cl)cc1 (stereo not drawn),0,0,0,20,0,0
CC(C)NC(=O)N1C[C@@H]2C(c3ccc(Br)cc3)[C@H](C1)N2C (stereo partly drawn),0,-,-,-,-,0
COC(=O)C1=C(c2ccc(OC(F)(F)F)cc2)C[C@@H]2CC[C@H]1N2C(=O)N1CCCC1,0,58,0,0,0,0
CCCN1[C@@H]2Cn3c(cccc3=O)[C@H]1[C@@H](C(=O)N(C)C)[C@@H]2CO,0,0,-,0,0,-
COC(=O)[C@H]1[C@H](CO)[C@H]2Cn3c(ccc(-c4cccc(OC)c4)c3=O)[C@@H]1N2CC1CC1,0,-,-,0,0,-
CCC(CC)N1CCN(Cc2nc3ccccc3c(=O)n2-c2ccc(F)cc2)CC1,0,0,0,0,0,0
CN1[C@@H]2CN(S(C)(=O)=O)C[C@H]1C2c1ccc(Br)cc1 (stereo partly drawn),0,-,-,-,-,0
O=C(Nc1ccc(C(F)(F)F)cc1)c1cccn(Cc2ccc3c(c2)OC(F)(F)O3)c1=O,-,106,-,-,0,0
Clc1cc(Cl)c(-c2cc(Cl)c(Cl)cc2Cl)cc1Cl,0,-,0,23,0,-
CC(Cc1ccsc1)NCc1cn[nH]c1-c1ccc(F)cc1F (stereo not drawn),0,63,0,0,0,0
c1ccc(C2CC2)c(OCC2=NCCN2)c1,-,0,0,75,0,0
Cc1nc2cc(-c3ccc(Cl)cc3)nn2c(C)c1CCC(=O)N1CCC2(CC1)OCCO2,-,79,0,-,0,0
O=C(CSC1c2ccccc2-c2ccccc21)N/N=C/c1ccccc1O,-,61,0,-,0,-
Cn1cccc1CN1CCN(C(=O)COc2ccccc2)CC1,-,-,0,-,0,-
C=CCN1[C@@H]2CN(C(C)=O)C[C@H]1C2c1ccc(Br)cc1 (stereo partly drawn),0,-,-,-,-,0
Cc1cccc(-n2c(O)c(/C=C3/C(c4ccccc4)=Nc4ccccc43)c(=O)[nH]c2=O)c1,0,92,-,?,-,0
Cn1nc(-c2ccc(OCC(=O)N3CCN(Cc4ccccc4)CC3)cc2)c2ccccc2c1=O,-,71,-,-,0,-
CN(C)C(=O)[C@H]1[C@H](CO)[C@H]2Cn3c(cccc3=O)[C@@H]1N2CC1CC1,0,-,-,0,0,-
COC(=O)[C@@H]1[C@@H](CO)[C@@H]2Cn3c(ccc(-c4ccncc4)c3=O)[C@H]1N2CCc1ccccc1,0,-,-,107,0,-
O=C(CCn1nc(-c2ccc(Cl)cc2)ccc1=O)N1CCC2(CC1)OCCO2,0,0,0,0,0,0
O=c1cccc2n1CC1CC2CN(c2nc(N3CCCCC3)nc(N3CCCCC3)n2)C1 (stereo not drawn),0,82,0,0,-,0
NP(=O)(OCCCc1ccccc1)Oc1ccccc1Cl (stereo not drawn),0,-,0,-,0,0
O=C(Cc1ccncc1)N1CCCCN2[C@H](CO)[C@@H](c3ccc(-c4ccncc4)cc3)[C@H]2C1,0,-,0,0,0,-
O=[N+]([O-])c1ccc(N2CC2)c([N+](=O)[O-])c1,-16,-,0,0,0,0
COC(=O)[C@@H]1[C@@H](CO)[C@@H]2Cn3c(ccc(C4=CCCCC4)c3=O)[C@H]1N2CC1CCCCC1,0,-,0,0,-,-
SMILES,rRNA inh HTS,HIV Env fusion,PGC1a acetyl inh,DENV2 CPE,PglD DTNB,FN deposition inh
CCCNC(=O)[C@@H]1[C@@H](CO)[C@@H]2Cn3c(cccc3=O)[C@@H]2N1CC,0,-,0,0,-,-
CN(C(=O)Oc1cccc2ccccc12)C1C=CCC1 (stereo not drawn),0,0,0,65,0,0
Cc1cccc(C)c1NC(=O)c1cccn(Cc2ccc3c(c2)OC(F)(F)O3)c1=O,-,67,0,-,0,-
CNCCc1ccc(OC)c(OC)c1,-,-,0,51,0,-
COC(=O)[C@H]1[C@H](CO)[C@H]2Cn3c(ccc(C4=CCCCC4)c3=O)[C@@H]1N2C(=O)NC(C)C,0,-,0,0,0,-
COc1ccc(CCN)cc1OC,-,-,0,0,0,-
COC(=O)[C@@H]1[C@@H](CO)[C@@H]2Cn3c(ccc(-c4ccccc4)c3=O)[C@H]1N2CCc1ccccc1,0,-,-,0,0,-
O=c1c2ccccc2nc(CN2CCCCCC2)n1-c1ccc(F)cc1,0,71,0,-,0,0
CN(C)C(=O)Oc1cccc2c(OC(=O)N(C)C)cccc12,-,0,0,-,0,0
CN1CCN(c2ccc(C(N)=O)cc2[N+](=O)[O-])CC1,-,-,-,-,-,0
COC(=O)C1=C(c2ccc(OC(F)(F)F)cc2)C[C@@H]2CC[C@H]1N2C(=O)N1CCC(C)CC1,0,0,-,0,0,0
COCC#Cc1ccc([C@H]2[C@H](CO)N3CCCCN(C(=O)Cc4ccccn4)C[C@@H]23)cc1,0,-,0,0,0,-
Cc1nc2ccccc2c(=O)n1-c1nccs1,0,0,-,43,-,0
O=C(O)[C@H]1[C@H](CO)[C@H]2Cn3c(ccc(-c4ccncc4)c3=O)[C@@H]1N2C(=O)C1CC1,0,0,-,-,-,-
Cc1ccc(-c2nc3ccccc3c(=O)n2-c2nccs2)cc1,-,0,0,-,0,0
NC1=C([N+](=O)[O-])C(c2ccc3c(c2)OCO3)c2c(c3ccccc3oc2=O)O1 (stereo not drawn),-29,0,-,0,-,0
CC(=O)O[C@H]1CCC2C3CCC4=CC(=O)CCC4=C3C=C[C@@]21C (stereo partly drawn),-18,0,0,0,0,0
Cc1ccccc1-n1c(O)c(/C=C2/C(c3ccccc3)=Nc3ccccc32)c(=O)[nH]c1=O,0,0,-,0,-,0
CCOP(=O)(C#Cc1ccccc1)C(O)c1ccc(Br)cc1 (stereo not drawn),0,0,-,0,-,0
COC(=O)[C@H]1[C@H](CO)[C@H]2Cn3c(ccc(C4=CCCCC4)c3=O)[C@@H]1N2C(=O)CC1CC1,0,-,0,0,0,-
O=C(O)[C@H]1[C@H](CO)[C@H]2Cn3c(ccc(-c4cccnc4)c3=O)[C@@H]1N2S(=O)(=O)c1ccccc1F,0,-,-,0,0,-
COc1ccc(CCNC2CCCCC2)cc1,0,0,-,0,-,0
Cc1ccc2nc(-c3ccc(CN4CCC(n5c(=O)[nH]c6cc(Cl)ccc65)CC4)cc3)c(-c3ccccc3)nc2c1,-,0,-,52,-,0
CCCNC(=O)N1[C@@H]2Cn3c(ccc(-c4ccccc4OC)c3=O)[C@H]1[C@@H](C(=O)O)[C@@H]2CO,0,-,-,0,0,-
C[C@H]1CCC/C=C/[C@@H]2C[C@H](O)C[C@H]2[C@@H](O)/C=C/C(=O)O1,0,82,?,0,-,0
COP(=O)(C#Cc1ccccc1)C(O)c1ccc(Br)cc1 (stereo not drawn),-30,0,-,0,-,0
